Entries after “also recorded” stand apart in the source; their conditions may differ. Values belong to the molecule of their own block, whether it stands above or below them. Numbered stars: 1 amine (or outer) side, 2 acyl side, 3 side chain; on linkers, the order of the positions; unused ones are H or OH. Square brackets hold non-standard residues; d marks the D form. Side chains are listed from the residue outwards. Peptide text beside a SMILES is read from it. * marks the point of attachment. Ethylenediamine = C(CN[*:2])N[*:1]; Hyp = O=C(O)[C@@H]1C[C@@H](O)CN1; Phg = N[C@H](C(=O)O)c1ccccc1; CO = O=C([*:1])[*:2]; Bn = c1ccc(C*)cc1
Experiments:
[1] = Docetaxel pharmacokinetics; format: in vivo, human; conditions: docetaxel 75 mg/m2 intravenously, coadministration of SOM230; single-agent docetaxel PK not done
[2] = tested on: patients with metastatic castrate-resistant prostate cancer (mCRPC); assay: Phase I dose escalation: dose-limiting toxicity, MTD and toxicities; format: in vivo, human
[3] = Pasireotide pharmacokinetics, radioimmunoassay with I-125-pasireotide; format: in vivo, human; conditions: intramuscular every 28 days
Method in brief: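 Competitive radioimmunoassay on patient samples: samples or standards incubated with I-125-pasireotide tracer and antiserum; immune complexes captured on anti-rabbit-coated magnetic beads, unbound fraction washed away, bound radioactivity read in gamma counter. Dosing: long-acting IM injection every 28 days at 40, 60 or 80 mg, with docetaxel 75 mg/m2 IV every 21 days and prednisone 5 mg orally twice daily.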

[4] = tested on: sst2; conditions: extremely high affinity compared to octreotide; cited from earlier work
[5] = tested on: sst3; conditions: extremely high affinity compared to octreotide; cited from earlier work
[6] = tested on: sst5; conditions: extremely high affinity compared to octreotide; cited from earlier work
[7] = tested on: PC3 cells; conditions: cited from earlier work
[8] = tested on: DU145 cells; conditions: cited from earlier work
[9] = tested on: sst1; conditions: extremely high affinity compared to octreotide; cited from earlier work
[10] = tested on: mCRPC; conditions: no different between the 2 arms; cited from earlier work
[11] = 60 mg dose level, 12 patients evaluated, number of patients

Docetaxel clearance compared with the data reported in the literature [1]: 3- to 4 fold higher
SMILES: CC(=O)O[C@@]12CO[C@@H]1C[C@H](O)[C@@]1(C)C(=O)[C@H](O)C3=C(C)[C@@H](OC(=O)[C@H](O)[C@@H](NC(=O)OC(C)(C)C)c4ccccc4)C[C@@](O)([C@@H](OC(=O)c4ccccc4)[C@H]21)C3(C)C [Docetaxel]

SMILES: NCCCC[C@@H]1NC(=O)[C@@H](Cc2c[nH]c3ccccc23)NC(=O)[C@H](c2ccccc2)NC(=O)[C@@H]2C[C@@H](OC(=O)NCCN)CN2C(=O)[C@H](Cc2ccccc2)NC(=O)[C@H](Cc2ccc(OCc3ccccc3)cc2)NC1=O [Pasireotide] (cyclo([Hyp]([CO-Ethylenediamine])[Phg][dW]KY(Bn)F))
Dehydration, Grade 1 [2, 11]: 0 n | Dehydration, Grade 2 [2, 11]: 0 n | Dehydration, Grade 3 [2, 11]: 1 n | Dehydration, Grade 4 [2, 11]: 0 n | Diarrhea, Grade 1 [2, 11]: 2 n | Diarrhea, Grade 2 [2, 11]: 1 n | Diarrhea, Grade 3 [2, 11]: 0 n | Diarrhea, Grade 4 [2, 11]: 0 n | Dry Mouth, Grade 1 [2, 11]: 1 n | Dry Mouth, Grade 2 [2, 11]: 0 n | Dry Mouth, Grade 3 [2, 11]: 0 n | Dry Mouth, Grade 4 [2, 11]: 0 n | Electrocardiogram QT Corrected Interval Prolong, Grade 1 [2, 11]: 0 n | Electrocardiogram QT Corrected Interval Prolong, Grade 2 [2, 11]: 1 n | Electrocardiogram QT Corrected Interval Prolong, Grade 3 [2, 11]: 0 n | Electrocardiogram QT Corrected Interval Prolong, Grade 4 [2, 11]: 0 n | Hyperglycemia, Grade 1 [2, 11]: 0 n | Hyperglycemia, Grade 2 [2, 11]: 0 n | Hyperglycemia, Grade 3 [2, 11]: 3 n | Hyperglycemia, Grade 4 [2, 11]: 0 n | Hyperkalemia, Grade 1 [2, 11]: 0 n | Hyperkalemia, Grade 2 [2, 11]: 1 n | Hyperkalemia, Grade 3 [2, 11]: 0 n | Hyperkalemia, Grade 4 [2, 11]: 0 n | Hypertension, Grade 1 [2, 11]: 0 n | Hypertension, Grade 2 [2, 11]: 0 n | Hypertension, Grade 3 [2, 11]: 2 n | Hypertension, Grade 4 [2, 11]: 0 n | Hyponatremia, Grade 1 [2, 11]: 0 n | Hyponatremia, Grade 2 [2, 11]: 0 n | Hyponatremia, Grade 3 [2, 11]: 1 n | Hyponatremia, Grade 4 [2, 11]: 0 n | Hypophosphatemia, Grade 1 [2, 11]: 0 n | Hypophosphatemia, Grade 2 [2, 11]: 0 n | Hypophosphatemia, Grade 3 [2, 11]: 3 n | Hypophosphatemia, Grade 4 [2, 11]: 0 n | Hypotension, Grade 1 [2, 11]: 0 n | Hypotension, Grade 2 [2, 11]: 0 n | Hypotension, Grade 3 [2, 11]: 1 n | Hypotension, Grade 4 [2, 11]: 0 n | Injection Site Reaction, Grade 1 [2, 11]: 1 n | Injection Site Reaction, Grade 2 [2, 11]: 0 n | Injection Site Reaction, Grade 3 [2, 11]: 0 n | Injection Site Reaction, Grade 4 [2, 11]: 0 n | Rash Acneiform, Grade 1 [2, 11]: 1 n | Rash Acneiform, Grade 2 [2, 11]: 0 n | Rash Acneiform, Grade 3 [2, 11]: 0 n | Rash Acneiform, Grade 4 [2, 11]: 0 n | Urinary Frequency, Grade 1 [2, 11]: 1 n | Urinary Frequency, Grade 2 [2, 11]: 0 n | Urinary Frequency, Grade 3 [2, 11]: 0 n | Urinary Frequency, Grade 4 [2, 11]: 0 n | Grade 4 or 5 toxicities ([2]; 60 mg dose, twelve patients evaluated): None of the patients experienced Grade 4 or 5 toxicities | Dose-limiting toxicities observed ([2]; 80-mg dose level of pasireotide): Grade 4 hyperglycemia unresponsive to therapy and Grade 4 neutropenia lasting for > 7 days in 1 patient each; also recorded: One patient had Grade 4 amylase elevation and the other had Grade 3 hyperglycemia requiring hospitalization | Hospitalizations because of hyperglycemia probably or definitely related to SOM230 ([2]; in vivo): Three | Steady state established in most patients [3]: ≤ 57 days | Binding to sst2 [4]: binds | Binding to sst3 [5]: binds | Binding to sst5 [6]: binds | Growth factor secretion in PC3 cells [7]: reduced secretion of stem cell factor and platelet-derived growth factor | Growth factors in DU145 cells [8]: decreased transforming growth factor-β and basic fibroblast growth factor | Binding to sst1 [9]: binds

SMILES: C[C@]12CC[C@@H]3c4ccc(OC(=O)N(CCCl)CCCl)cc4CC[C@H]3[C@@H]1CC[C@@H]2O [estramustine]
Median OS [10]: 18 months

Reference: article PMC6136146 (Clinical genitourinary cancer, 2018)
